Measurements taken from ChEMBL document CHEMBL2157878, “In vitro cellular uptake and dimerization of signal transducer and activator of transcription-3 (STAT3) identify the photosensitizing and imaging-potential of isomeric photosensitizers derived from chlorophyll-a and bacteriochlorophyll-a” (J Med Chem, 2011).

Experiments:
Mus musculus [1] = assay: Drug uptake in mouse Colon 26 cells xenografted iv dosed BALB/c mouse after 48 hrs by PET imaging; assay type: ADME, organism-based; settings: in vivo
How it was run: (§1)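 Colon26 tumors grown subcutaneously in BALB/c mice. ¹²⁴I-labeled photosensitizer given into the tail vein at 52–122 μCi. Under isoflurane/oxygen anesthesia, animals were scanned prone on a microPET for 30 min at 24, 48 and 72 h post-injection. Tumor uptake was estimated by region-of-interest calculations.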

Mus musculus [2] = assay: Drug uptake in mouse Colon 26 cells xenografted iv dosed BALB/c mouse after 72 hrs by PET imaging; assay type: ADME, organism-based; settings: in vivo; how it was run: as §1
Mus musculus [3] = assay: Drug uptake in mouse Colon 26 cells xenografted iv dosed BALB/c mouse after 24 hrs by PET imaging; assay type: ADME, organism-based; settings: in vivo; how it was run: as §1
Liver [4] = assay: Drug uptake in parenterally dosed BALB/c mouse liver xenografted with mouse Colon 26 cells after 72 hrs by PET analysis; assay type: ADME, organism-based; settings: in vivo
How it was run: (§2)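 Tumor-bearing BALB/c mice (Colon26, subcutaneous) received ¹²⁴I-labeled photosensitizer via the tail vein at 15–50 μCi. Three mice per time point were sacrificed at 24, 48 and 72 h. Organs were removed, weighed and counted in a γ-well counter. Uptake was expressed as %ID/g tissue.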

Spleen [5] = assay: Drug uptake in parenterally dosed BALB/c mouse spleen xenografted with mouse Colon 26 cells after 72 hrs by PET analysis; assay type: ADME, organism-based; settings: in vivo; how it was run: as §2
Intestine = assay: Drug uptake in parenterally dosed BALB/c mouse intestine xenografted with mouse Colon 26 cells after 72 hrs by PET analysis; assay type: ADME, organism-based; settings: in vivo, other; how it was run: as §2
Liver [6] = assay: Drug uptake in BALB/c mouse liver xenografted with mouse Colon 26 cells at 100 uCi administered parenterally after 24 hrs by PET analysis; assay type: ADME, tissue-based; settings: in vivo, other
How it was run: (§3)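 ¹²⁴I-labelled PS given by tail vein to BALB/c mice bearing Colon26 tumours (100 μCi per figure legend). Three mice per time point killed at 24, 48 and 72 h. Tumour, organs and blood weighed and counted in a γ-well counter. Uptake expressed as %ID/g.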

Kidney [7] = assay: Drug uptake in BALB/c mouse kidney xenografted with mouse Colon 26 cells at 100 uCi administered parenterally after 72 hrs by PET analysis; assay type: ADME, tissue-based; settings: in vivo, other; how it was run: as §3
Muscle tissue [8] = assay: Drug uptake in BALB/c mouse muscle xenografted with mouse Colon 26 cells at 100 uCi administered parenterally after 72 hrs by PET analysis; assay type: ADME, tissue-based; settings: in vivo, other; how it was run: as §3
Lung [9] = assay: Drug uptake in BALB/c mouse lungs xenografted with mouse Colon 26 cells at 100 uCi administered parenterally after 72 hrs by PET analysis; assay type: ADME, tissue-based; settings: in vivo, other; how it was run: as §3
Blood [10] = assay: Drug uptake in BALB/c mouse blood xenografted with mouse Colon 26 cells at 100 uCi administered parenterally after 48 hrs by PET analysis; assay type: ADME, tissue-based; settings: in vivo, other; how it was run: as §3
Muscle tissue [11] = assay: Drug uptake in BALB/c mouse muscle xenografted with mouse Colon 26 cells at 100 uCi administered parenterally after 48 hrs by PET analysis; assay type: ADME, tissue-based; settings: in vivo, other; how it was run: as §3
[12] = Drug uptake in mouse Colon 26 cells implanted subcutaneously in BALB/c mouse tumor at 100 uCi administered parenterally after 72 hrs by gamma counting; assay type: ADME, Neoplasm; settings: in vivo, sc; how it was run: as §3
Heart [13] = assay: Drug uptake in BALB/c mouse heart xenografted with mouse Colon 26 cells at 100 uCi administered parenterally after 72 hrs by PET analysis; assay type: ADME, tissue-based; settings: in vivo, other; how it was run: as §3
Blood [14] = assay: Drug uptake in BALB/c mouse blood xenografted with mouse Colon 26 cells at 100 uCi administered parenterally after 24 hrs by PET analysis; assay type: ADME, tissue-based; settings: in vivo, other; how it was run: as §3
Kidney [15] = assay: Drug uptake in BALB/c mouse kidney xenografted with mouse Colon 26 cells at 100 uCi administered parenterally after 48 hrs by PET analysis; assay type: ADME, tissue-based; settings: in vivo, other; how it was run: as §3
Muscle tissue [16] = assay: Drug uptake in BALB/c mouse muscle xenografted with mouse Colon 26 cells at 100 uCi administered parenterally after 24 hrs by PET analysis; assay type: ADME, tissue-based; settings: in vivo, other; how it was run: as §3
[17] = Drug uptake in BALB/c mouse gut xenografted with mouse Colon 26 cells at 100 uCi administered parenterally after 24 hrs by PET analysis; assay type: ADME, cell-based; settings: in vivo, other
[18] = Drug uptake in BALB/c mouse gut xenografted with mouse Colon 26 cells at 100 uCi administered parenterally after 72 hrs by PET analysis; assay type: ADME, cell-based; settings: in vivo, other; how it was run: as §3
Lung [19] = assay: Drug uptake in BALB/c mouse lungs xenografted with mouse Colon 26 cells at 100 uCi administered parenterally after 48 hrs by PET analysis; assay type: ADME, tissue-based; settings: in vivo, other; how it was run: as §3
[20] = Drug uptake in BALB/c mouse gut xenografted with mouse Colon 26 cells at 100 uCi administered parenterally after 48 hrs by PET analysis; assay type: ADME, cell-based; settings: in vivo, other; how it was run: as §3
[21] = Drug uptake in mouse Colon 26 cells implanted BALB/c mouse tumor at 100 uCi administered parenterally after 24 hrs by gamma counting; assay type: ADME, Neoplasm; settings: in vivo, other; how it was run: as §3
Liver [22] = assay: Drug uptake in BALB/c mouse liver xenografted with mouse Colon 26 cells at 100 uCi administered parenterally after 48 hrs […]; assay type: ADME, tissue-based; settings: in vivo; how it was run: as §3
Spleen [23] = assay: Drug uptake in BALB/c mouse spleen xenografted with mouse Colon 26 cells at 100 uCi administered parenterally after 72 hrs by PET analysis; assay type: ADME, tissue-based; settings: in vivo, other; how it was run: as §3
[24] = Drug uptake in mouse Colon 26 cells implanted subcutaneously in BALB/c mouse tumor at 100 uCi administered parenterally after 48 hrs by gamma counting; assay type: ADME, Neoplasm; settings: in vivo, sc; how it was run: as §3
Blood [25] = assay: Drug uptake in BALB/c mouse blood xenografted with mouse Colon 26 cells at 100 uCi administered parenterally after 72 hrs by PET analysis; assay type: ADME, tissue-based; settings: in vivo, other; how it was run: as §3
Spleen [26] = assay: Drug uptake in BALB/c mouse spleen xenografted with mouse Colon 26 cells at 100 uCi administered parenterally after 24 hrs by PET analysis; assay type: ADME, tissue-based; settings: in vivo, other; how it was run: as §3
Kidney [27] = assay: Drug uptake in BALB/c mouse kidney xenografted with mouse Colon 26 cells at 100 uCi administered parenterally after 24 hrs by PET analysis; assay type: ADME, tissue-based; settings: in vivo, other; how it was run: as §3
Heart [28] = assay: Drug uptake in BALB/c mouse heart xenografted with mouse Colon 26 cells at 100 uCi administered parenterally after 48 hrs by PET analysis; assay type: ADME, tissue-based; settings: in vivo, other; how it was run: as §3
Stomach [29] = assay: Drug uptake in BALB/c mouse stomach xenografted with mouse Colon 26 cells at 100 uCi administered parenterally after 24 hrs by PET analysis; assay type: ADME, tissue-based; settings: in vivo, other; how it was run: as §3
Spleen [30] = assay: Drug uptake in BALB/c mouse spleen xenografted with mouse Colon 26 cells at 100 uCi administered parenterally after 48 hrs by PET analysis; assay type: ADME, tissue-based; settings: in vivo; how it was run: as §3
Heart [31] = assay: Drug uptake in BALB/c mouse heart xenografted with mouse Colon 26 cells at 100 uCi administered parenterally after 24 hrs by PET analysis; assay type: ADME, tissue-based; settings: in vivo, other; how it was run: as §3
Lung [32] = assay: Drug uptake in BALB/c mouse lungs xenografted with mouse Colon 26 cells at 100 uCi administered parenterally after 24 hrs by PET analysis; assay type: ADME, tissue-based; settings: in vivo, other; how it was run: as §3
Stomach [33] = assay: Drug uptake in BALB/c mouse stomach xenografted with mouse Colon 26 cells at 100 uCi administered parenterally after 48 hrs by PET analysis; assay type: ADME, tissue-based; settings: in vivo, other; how it was run: as §3
Liver [34] = assay: Drug uptake in BALB/c mouse liver xenografted with mouse Colon 26 cells at 100 uCi administered parenterally after 72 hrs by PET analysis; assay type: ADME, tissue-based; settings: in vivo, other; how it was run: as §3
Stomach [35] = assay: Drug uptake in BALB/c mouse stomach xenografted with mouse Colon 26 cells at 100 uCi administered parenterally after 72 hrs by PET analysis; assay type: ADME, tissue-based; settings: in vivo; how it was run: as §3

Drug uptake (Mus musculus [1]) | Drug uptake (Mus musculus [2]) | Drug uptake (Mus musculus [3]) | Drug uptake (Liver [4]) | Drug uptake (Spleen [5]) | Drug uptake (Intestine) | Drug uptake (Liver [6]) | Drug uptake (Kidney [7]) | Drug uptake (Muscle tissue [8]) | Drug uptake (Lung [9]) | Drug uptake (Blood [10]) | Drug uptake (Muscle tissue [11]) | Drug uptake [12] | Drug uptake (Heart [13]) | Drug uptake (Blood [14]) | Drug uptake (Kidney [15]) | Drug uptake (Muscle tissue [16]) | Drug uptake [17] | Drug uptake [18] | Drug uptake (Lung [19]) | Compound | also measured
Active | Active | Active |  |  |  |  |  |  |  |  |  |  |  |  |  |  |  |  |  | CC[C@H]1c2cc3[nH]c4c(c5nc(cc6[nH]c(cc(n2)[C@@H]1C)c(C(C)OCc1cccc([124I])c1)c6C)C(C)=C5CCC(=O)OC)CC(=O)c4c3C (stereo partly drawn) | 
Active | Active | Active | Active | Active | Active |  |  |  |  |  |  |  |  |  |  |  |  |  |  | CC[C@H]1c2cc3[nH]c4c(c5nc(cc6[nH]c(cc(n2)[C@@H]1C)c(C(C)OCc1cccc([124I])c1)c6C)C(C)=C5CCC(=O)O)CC(=O)c4c3C (stereo partly drawn) | 
Active | Active | Active |  |  |  | Active | Active | Active | Active | Active | Active | Active | Active | Active | Active | Active | Active | Active | Active | CCC1=C(C)c2cc3[nH]c(cc4nc(c5c6[nH]c(cc1n2)c(C)c6C(=O)C5)C(CCC(=O)OC)[C@@H]4C)c(C)c3C(C)OCc1cccc([124I])c1 (stereo partly drawn) | Drug uptake [20]: Active; Drug uptake [21]: Active; Drug uptake (Liver [22]): Active; Drug uptake (Spleen [23]): Active; Drug uptake [24]: Active; Drug uptake (Blood [25]): Active; Drug uptake (Spleen [26]): Active; Drug uptake (Kidney [27]): Active; Drug uptake (Heart [28]): Active; Drug uptake (Stomach [29]): Active; Drug uptake (Spleen [30]): Active; Drug uptake (Heart [31]): Active; Drug uptake (Lung [32]): Active; Drug uptake (Stomach [33]): Active; Drug uptake (Liver [34]): Active; Drug uptake (Stomach [35]): Active
Active | Active | Active | Active | Active | Active | Active | Active | Active | Active | Active | Active | Active | Active | Active | Active | Active | Active | Active | Active | CCC1=C(C)c2cc3[nH]c(cc4nc(c5c6[nH]c(cc1n2)c(C)c6C(=O)C5)C(CCC(=O)O)[C@@H]4C)c(C)c3C(C)OCc1cccc([124I])c1 (stereo partly drawn) | Drug uptake [20]: Active; Drug uptake [21]: Active; Drug uptake (Liver [22]): Active; Drug uptake (Spleen [23]): Active; Drug uptake [24]: Active; Drug uptake (Blood [25]): Active; Drug uptake (Spleen [26]): Active; Drug uptake (Kidney [27]): Active; Drug uptake (Heart [28]): Active; Drug uptake (Stomach [29]): Active; Drug uptake (Spleen [30]): Active; Drug uptake (Heart [31]): Active; Drug uptake (Lung [32]): Active; Drug uptake (Stomach [33]): Active; Drug uptake (Liver [34]): Active; Drug uptake (Stomach [35]): Active
